Converted amounts (≈) assume the structure as drawn. The source made the active and inactive calls. No cut-off for these calls is given here.
Tests used:
[1] = system: Mycobacterium leprae [G89C]
[2] = molecular target: DNA gyrase subunit A/DNA gyrase subunit B (Mycobacterium tuberculosis (strain ATCC 25618 / H37Rv), UniProt P9WG45+P9WG47); assay: Inhibition of Mycobacterium tuberculosis DNA gyrase GyrA/GyrB assessed as reduction of enzyme supercoiling activity using relaxed pBR322 DNA substrate incubated for 1 hr at 37 degC by ethidium bromide based gel electrophoresis
[3] = system: Mycobacterium tuberculosis; assay: Antimicrobial activity against Mycobacterium tuberculosis H37Rv assessed as drug concentration causing =<1% […] bacterial growth incubated for 21 to 30 days by proportion method; assay type: functional
How it was run: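 H37Rv grown on Löwenstein-Jensen medium; 10³ and 10⁵ CFU spread on 7H11 agar with 10% OADC containing serial twofold compound dilutions. Colonies counted after 21–30 days at 37 °C. […] Compounds dissolved in DMSO or NaOH.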

[4] = system: Mycobacterium leprae; assay: Inhibition of Mycobacterium leprae DNA gyrase GyrA/GyrB assessed as reduction of enzyme supercoiling activity using relaxed pBR322 DNA substrate incubated for 2 hrs at 30 degC by ethidium bromide based gel electrophoresis
[5] = system: Mycobacterium leprae; assay: Inhibition of Mycobacterium leprae wild type DNA gyrase GyrA/GyrB-mediated DNA cleavable complex formation assessed as compound concentration inducing 25% DNA cleavage using relaxed pBR322 DNA substrate incubated for 1 hr at 30 degC by agarose gel electrophoresis
[6] = system: Mycobacterium leprae [A91V]; assay: Inhibition of Mycobacterium leprae […] DNA gyrase GyrA/GyrB A91V mutant-mediated DNA cleavable complex formation assessed as compound concentration inducing 25% DNA cleavage using relaxed pBR322 DNA substrate incubated for 1 hr at 30 degC by agarose gel electrophoresis

SMILES | CC25 [1] | IC50 [2] [µM] | MIC [3] [mg/L] | IC50 [4] [mg/L] | CC25 [5] [mg/L] | CC25 [6]
COc1c(N2CCNC(C)C2)c(F)cc2c(=O)c(C(=O)O)cn(C3CC3)c12 (stereo not drawn) [GATIFLOXACIN] | inactive | 7.99 | 0.125 (≈ 0.333 µM) | 3 (≈ 7.99 µM) | 1 (≈ 2.66 µM) | 
CCN(CC)C(=O)OCC1CN(c2c(F)cc3c(=O)c(C(=O)O)cn(C4CC4)c3c2OC)CCN1 (stereo not drawn) | inactive | 102 | 32 (≈ 65.2 µM) | 20 (≈ 40.8 µM) | 60 (≈ 122 µM) | 
CC1COc2c(N3CCN(C)CC3)c(F)cc3c(=O)c(C(=O)O)cn1c23 (stereo not drawn) [OFLOXACIN] | inactive | 16.6 | 1 (≈ 2.77 µM) | 8 (≈ 22.1 µM) | 10 (≈ 27.7 µM) | 
CCOC(=O)C1CN(c2cc3c(cc2F)c(=O)c(C(=O)O)cn3C2CC2)CCN1 (stereo not drawn) | inactive | 66.9 | 4 (≈ 9.92 µM) | 20 (≈ 49.6 µM) | 20 (≈ 49.6 µM) | 
CCCCNC(=O)OCC1CN(c2cc3c(cc2F)c(=O)c(C(=O)O)cn3C2CC2)CCN1 (stereo not drawn) | inactive | 65.1 | 16 (≈ 34.7 µM) | 22 (≈ 47.8 µM) | 30 (≈ 65.1 µM) | inactive
O=C(O)c1cn(C2CC2)c2cc(N3CCNCC3)c(F)cc2c1=O [CIPROFLOXACIN] | inactive |  | 0.5 (≈ 1.51 µM) | 2 (≈ 6.04 µM) |  | 
CCCCNC(=O)OCC1CN(c2c(F)cc3c(=O)c(C(=O)O)cn(C4CC4)c3c2OC)CCN1 (stereo not drawn) | inactive | 34.7 | 8 (≈ 16.3 µM) | 10 (≈ 20.4 µM) | 10 (≈ 20.4 µM) | 
CCOC(=O)C1CN(c2c(F)cc3c(=O)c(C(=O)O)cn(C4CC4)c3c2OC)CCN1 (stereo not drawn) | inactive | 48.5 | > 32 | 17 (≈ 39.2 µM) | 80 (≈ 185 µM) | 
O=C(O)c1cn(C2CC2)c2cc(N3CCNC(C(=O)O)C3)c(F)cc2c1=O (stereo not drawn) | inactive | 53.3 | 32 (≈ 85.3 µM) | 30 (≈ 79.9 µM) | 30 (≈ 79.9 µM) | 
COc1c(N2C[C@@H]3CCCN[C@@H]3C2)c(F)cc2c(=O)c(C(=O)O)cn(C3CC3)c12 [MOXIFLOXACIN] | inactive |  | 0.5 (≈ 1.25 µM) |  |  | 
CCN(CC)C(=O)OCC1CN(c2cc3c(cc2F)c(=O)c(C(=O)O)cn3C2CC2)CCN1 (stereo not drawn) | inactive | 575 | 128 (≈ 278 µM) | 118 (≈ 256 µM) | >240 | inactive
CCN1CCN(c2cc3c(cc2F)c(=O)c(C(=O)O)cn3C2CC2)CC1C(=O)O (stereo not drawn) | inactive | 119 | 32 (≈ 79.3 µM) | 35 (≈ 86.8 µM) | >240 | inactive
CCN1CCN(c2c(F)cc3c(=O)c(C(=O)O)cn(C4CC4)c3c2OC)CC1C(=O)O (stereo not drawn) | inactive | 201 | 32 (≈ 73.8 µM) | 55 (≈ 127 µM) | >240 | 
COc1c(N2CCNC(C(=O)O)C2)c(F)cc2c(=O)c(C(=O)O)cn(C3CC3)c12 (stereo not drawn) | inactive | 39.5 | 16 (≈ 39.5 µM) | 20 (≈ 49.3 µM) | 27 (≈ 66.6 µM) | 

Source: ChEMBL document CHEMBL2331356, “Synthesis of gatifloxacin derivatives and their biological activities against Mycobacterium leprae and Mycobacterium tuberculosis” (Bioorg Med Chem, 2013)
